Rows were chosen to be rich in hits. Some 4.3% of all compounds tested hit in one or more screens of this group.
Beta2AR agonist: beta2AR agonists driving receptor internalization, primary screen, cell-based, FAP fluorogen, flow cytometry | response, % (test concentration not listed) | Am2.2-beta2AR cells | 0.43% of 340,000 active | Beta-2 adrenergic receptor (Homo sapiens), P07550;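 active = response above a set limit, near 3 SD of response in nonfluorescent compounds, cut at about 42% in these data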
Target sequence (P07550 whole entry, looked up): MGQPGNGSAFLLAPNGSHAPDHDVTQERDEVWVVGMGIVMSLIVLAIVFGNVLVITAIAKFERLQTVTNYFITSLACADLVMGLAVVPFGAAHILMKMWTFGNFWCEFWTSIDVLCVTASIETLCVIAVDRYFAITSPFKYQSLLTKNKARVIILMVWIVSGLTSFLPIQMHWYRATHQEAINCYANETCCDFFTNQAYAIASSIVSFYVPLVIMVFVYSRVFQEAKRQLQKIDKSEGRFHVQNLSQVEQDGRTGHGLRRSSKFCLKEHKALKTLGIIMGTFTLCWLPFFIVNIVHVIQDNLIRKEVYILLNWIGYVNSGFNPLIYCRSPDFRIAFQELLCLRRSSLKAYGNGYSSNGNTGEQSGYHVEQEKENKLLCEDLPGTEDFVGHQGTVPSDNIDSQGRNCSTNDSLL
TAAR1 antagonist: human TAAR1 antagonists, primary screen, Fluo-8 calcium fluorescence, CHO RD-HGA16 cells; antagonist; inhibition, % at 3 µM; 1.5% of 360,000 active; AID 624466, 2012;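 active = inhibition above a per-plate cutoff, the mean inhibition of test compounds on that plate plus 3 SD, cut at about 49% in these data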;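 note: 0% = DMSO plus EC80 beta-PEA response and 100% = DMSO alone without agonist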
Target sequence (Q96RJ0 whole entry, looked up): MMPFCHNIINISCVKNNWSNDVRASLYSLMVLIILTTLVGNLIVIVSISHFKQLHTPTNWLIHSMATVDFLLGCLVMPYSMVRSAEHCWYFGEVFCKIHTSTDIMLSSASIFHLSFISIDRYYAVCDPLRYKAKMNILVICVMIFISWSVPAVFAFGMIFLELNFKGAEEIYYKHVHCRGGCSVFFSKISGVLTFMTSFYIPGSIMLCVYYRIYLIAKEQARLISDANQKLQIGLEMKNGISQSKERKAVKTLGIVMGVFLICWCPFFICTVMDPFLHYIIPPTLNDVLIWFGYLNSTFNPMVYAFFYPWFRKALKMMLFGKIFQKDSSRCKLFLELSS
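Material: RD-HGA16 CHO cells with stable hTAAR1 and Gα16; Dosing: single nominal final test compound concentration of 3 µM; Schedule: seeding 17-24 h prior, 75-min 37 °C, 30-min RT dye loading; Detection: kinetic Fluo-8 calcium fluorescence measurement; Measure: % inhibition from peak post-agonist over basal fluorescence ratio; Benchmarks: vehicle and agonist controls.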
MC4R barr agon: MC4R agonists recruiting beta-arrestin, primary screen, cell-based, luminescence, agonist arm of biased-ligand search; Melanocortin receptor 4 (Homo sapiens), P32245; U2OS MC4R beta-arrestin complementation; percent of melanotan II response, DMSO zero; activation, % at 8.9 µM; 0.98% of 360,000 active; AID 540308, 2011;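 active = activation above a per-plate cutoff, the mean activation of sample wells on that plate plus 3 SD, cut at about 8% in these data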
m5-HT2A agonist: mouse Htr2a agonists via beta-arrestin recruitment, primary screen, cell-based, luminescence; activation, % at 7.6 µM; CHO-K1 mHTR2A beta-arrestin complementation; percent of 30 µM serotonin response; 0.66% of 360,000 active; 5-hydroxytryptamine receptor 2A (Mus musculus), P35363;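 active = activation above a run cutoff, the mean activation of all tested compounds plus 3 SD, cut at about 14% in these data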;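 note: 0% = plate median of compound wells and 100% = 30 µM serotonin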
MC4R antagonist: MC4R antagonists of cAMP signaling, primary screen, cell-based, TR-FRET, antagonist arm of biased-ligand search. MC4R-expressing cells, MTII-stimulated cAMP, LANCE TR-FRET. 0.48% of 360,000 active. inhibition, % at 6.5 µM. AID 540295, 2011;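 active = inhibition above its plate's cutoff, the mean of tested wells on that plate plus 3 SD, cut at about 29% in these data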;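 note: 0% = Melanotan II alone and 100% = Melanotan II plus saturating MCL0020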
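System: U2OS cells stably expressing human melanocortin 4 receptor (MC4R). Reagent: Melanotan II challenge after compound preincubation. Doses: 6.5 µM. Times: 30-min compound, 1-h challenge, 1-h detection, room temperature. Measured by: TR-FRET with Eu-cAMP and labeled anti-cAMP, 671 nm. Replicates: singlicate.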
TAAR1 agonist: human TAAR1 agonists, primary screen, Fluo-8 calcium fluorescence, CHO RD-HGA16 cells; Trace amine-associated receptor 1 (Homo sapiens), Q96RJ0; vehicle wells 0%, saturating PEA agonist 100%; activation, % at 3 µM; 0.99% of 360,000 active; AID 624467, 2012;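 active = activation above the mean activation of all test compounds in the run plus 3 SD, cut at about 38% in these data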
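Signal – calcium-sensitive Fluo-8 signal, excitation 470-495, emission 515-575 nm · System – RD-HGA16 (CHO) cells co-expressing Gα16 and hTAAR1 · Incubation – 17-24 h seeding, 75 min 37 °C dye, 30 min RT · Compound dosing – 3 µM single concentration · Repeats – no replicates (n 1)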
TAAR1 ag conf: human TAAR1 agonists, retest of hits, confirmation, Fluo-8 calcium fluorescence, CHO RD-HGA16 cells; shares compounds with TAAR1 agonist; scaled: DMSO 0%, maximal phenethylamine 100%; 82% of 2,400 active; activation, % at 3 µM; AID 651783, 2012;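 active = activation above a cutoff set at the run's mean compound activation plus 3 SD, cut at about 39% in these data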
Ga16 ag counter: nonselective calcium mobilization agonists, CHO-Ga16 cells, counter-screen for hTAAR1 agonist project, cell-based, fluorescence, CHO-Ga16 parental line | shares compounds with TAAR1 agonist | Fluo-8 calcium fluorescence; normalized to maximal ATP response, DMSO zero | 50% of 2,400 active | activation, % at 3 µM;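 active = activation above the run cutoff, the mean activation over all tested wells plus 3 SD, cut at about 12% in these data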;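 note: 0% = DMSO wells and 100% = maximal ATP response on the peak over basal ratio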
TAAR1 desens: TAAR1 desensitization by agonist hits, confirmation, counter-screen for TAAR1 agonist project, cell-based, fluorescence, tachyphylaxis; 46% of 2,400 active; CHO RD-HGA16 hTAAR1, Fluo-8 calcium, beta-PEA response inhibition; shares compounds with TAAR1 agonist; AID 651951, 2012; inhibition, % at 3 µM;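 active = inhibition above the run cutoff, the mean inhibition of all test compounds plus 3 SD, cut at about 49% in these data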;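 note: beta-PEA stimulus applied at its EC80; loss of beta-PEA calcium signal after compound pretreatment read as receptor desensitization; 0% = DMSO with beta-PEA at EC80 and 100% = DMSO alone without agonist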
Ga16 antag count: inhibition of ATP-evoked calcium response in CHO-Ga16 cells, counter-screen for TAAR1 agonist project, cell-based, fluorescence; shares compounds with TAAR1 agonist; CHO-Ga16 ATP-induced calcium, Fluo-8 fluorescence; inhibition, % at 3 µM; 39% of 2,400 active;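 active = inhibition above the plate's mean compound inhibition plus 3 SD, computed per plate, cut at about 22% in these data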;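 note: 0% = EC80 ATP with DMSO and 100% = DMSO wells without ATP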
The depositor's hits bear a star; . = no result shown.

SMILES	Beta2AR agonist	TAAR1 antagonist	MC4R barr agon	m5-HT2A agonist	MC4R antagonist	TAAR1 agonist	TAAR1 ag conf	Ga16 ag counter	TAAR1 desens	Ga16 antag count
Cc1ccc(C(=O)/C=C/c2ccc(-c3ccccc3[N+](=O)[O-])o2)cc1	4.7	12.9	0.9	-2.5	5.6	4.5	.	.	.	.
COc1cccc(NC(=S)NC(=O)Cc2ccc(Cl)cc2)c1	15.2	84.1*	-0.5	-6.9	-4.4	92.8*	123.6*	82.8*	91.1*	68.7*
CCC(=NCCc1ccccc1)C1=C(O)CCC1=O	-5.1	87.2*	0.2	6.0	5.7	86.5*	103.6*	2.5	92.7*	-3.1
CC/C(=N/NC(=O)c1ccc2c(c1)OCO2)c1ccccc1O	7.6	-22.9	0.6	-4.4	2.7	0.3	.	.	.	.
COc1cccc(-c2noc(CCC(=O)NCCc3ccccc3)n2)c1	4.8	-0.1	-0.9	-1.6	19.6	47.2*	66.6*	1.9	23.4	10.7
COc1ccc(-c2nnn(CC(=O)NCc3ccc4c(c3)OCO4)n2)cc1OC	-4.9	9.7	-4.8	0.2	7.6	3.7	.	.	.	.
Cc1cc(NC(=O)CSc2nc(-c3ccco3)cc(C(F)(F)F)n2)no1	-4.2	17.8	2.6	-1.8	-26.4	43.9*	-0.6	4.7	3.1	10.9
CC(C)C(N)c1csc(Nc2ccc(C(=O)c3ccccc3)cc2)n1 (configuration not stated)	.	-4.2	3.7	2.7	-5.3	47.6*	61.5*	14.4*	19.8	24.6*
O=S(=O)(Cc1ccccc1)NCCc1cccc(Cl)c1	-6.5	-5.8	-0.9	-0.1	-7.0	44.0*	77.4*	1.4	36.5	1.1
C[C@H]1NC(=O)[C@]2(C)[C@@H](c3ccccc3)[C@H]3COc4ccccc4[C@H]3N2C1=O	4.7	-10.2	1.4	1.9	1.8	1.7	.	.	.	.
CCc1ccccc1NC(=O)CN(C)Cc1c(O)ccc2ccccc12	-6.8	-9.9	4.9	-0.3	15.1	9.0	.	.	.	.
O=C(O)c1cc(-c2ccc(-c3c(-c4ccc5c(c4)OCO5)noc3-c3ccsc3)cc2)nc2ccccc12	14.9	-8.7	-2.3	1.4	-6.2	4.4	.	.	.	.
CC(C)n1nc(C(=O)NNC(=O)c2ccc(OC(F)F)cc2)c2ccccc2c1=O	-4.1	-2.0	-2.6	4.5	4.4	2.4	.	.	.	.
Nc1nc(Nc2ccccc2)sc1C(=O)c1ccccc1	5.5	-32.7	-1.4	-6.7	5.7	67.9*	50.2*	23.4*	5.9	-2.0
CC(C)(C)C(=O)NNC(=O)c1cnccn1	-8.9	-12.4	-2.2	-1.4	3.3	0.5	.	.	.	.
O=C(NCC(c1ccco1)N1CCc2ccccc2C1)c1ccc(Br)cc1 (configuration not stated)	-6.0	19.7	1.5	-10.4	4.3	45.4*	23.5	2.2	10.9	12.8
COc1cc(C(c2sc3nc(C)nn3c2O)N2CCc3ccccc3C2)cc(OC)c1OC (configuration not stated)	8.8	-42.7	2.2	3.5	-15.6	45.4*	45.2*	0.5	12.6	11.3
CCCC(C(=O)Nc1ccc(S(=O)(=O)N2CCOCC2)cc1)c1ccccc1 (configuration not stated)	1.3	57.0*	-2.5	-11.1	11.8	95.8*	85.5*	45.6*	68.7*	34.5*
COC(C(=O)NNS(=O)(=O)c1ccc([N+](=O)[O-])cc1)c1ccccc1 (configuration not stated)	5.0	-23.3	0.2	7.3	-0.3	5.0	.	.	.	.
O=C(C(=O)N1CCC(CNS(=O)(=O)c2cccc(C(F)(F)F)c2)CC1)c1cc2ccccc2o1	.	-12.0	.	.	.	-0.7	.	.	.	.
CCCOC(=O)CN1C(=O)c2ccc(C(=O)OCCC)cc2C1=O	2.2	-37.0	1.7	5.4	1.3	5.7	.	.	.	.
Clc1ccc2[nH]c3c(c2c1)CNCC3	11.6	-21.1	1.9	-9.8	2.1	32.2	.	.	.	.
CCOC(=O)/C(=C/C=C1\Sc2cc(C)c(C)cc2N1CC)C(C)=O	-75.8	107.2*	1.3	2.6	10.7	378.5*	159.9*	126.2*	90.6*	83.8*
COc1ccccc1NC(=O)COC(=O)c1cc(C)nc2ccccc12	-14.9	20.0	0.1	1.4	7.7	7.3	.	.	.	.
CCOC(=O)c1ccc2c(c1)n(CC)c(/C=C/N(C)c1ccccc1)[n+]2CC	-9.0	3.8	-0.6	2.0	5.7	0.4	.	.	.	.
SMILES	Beta2AR agonist	TAAR1 antagonist	MC4R barr agon	m5-HT2A agonist	MC4R antagonist	TAAR1 agonist	TAAR1 ag conf	Ga16 ag counter	TAAR1 desens	Ga16 antag count
Nc1nc(SCC(=O)Nc2cc(Cl)ccc2Cl)n[nH]1	-0.1	-0.7	2.3	10.2	6.3	3.5	.	.	.	.
N#CC(C#N)=C1C=C2C=C(N3CCOCC3)CCC2CC1 (configuration not stated)	.	108.8*	0.6	1.0	-7.0	682.1*	726.1*	879.9*	106.3*	102.9*
COC(=O)c1cccc(-n2sc3ccccc3c2=O)c1	9.2	33.2	-2.5	10.4	13.3	63.2*	49.5*	22.1*	28.1	14.5
CCCS(=O)(=O)NC(=O)C1(C)CCCN(C(=O)c2ccccc2F)C1 (configuration not stated)	.	-7.3	-1.3	3.3	17.7	1.6	.	.	.	.
Cc1cc2c(cc1S(=O)(=O)CCC(=O)N1CC(C)CC(C)C1)OCC(=O)N2 (configuration not stated)	0.6	-1.1	-0.6	3.5	-21.0	3.0	.	.	.	.
CCOc1ccc(S(=O)(=O)Nc2cccc(C(=O)NCC(c3ccccc3)N(C)C)c2)cc1 (configuration not stated)	-2.5	28.3	-0.5	-15.5	-4.2	58.2*	32.2	23.3*	15.2	26.4*

Source: PubChem BioAssay
